Measurements reported in ChEMBL document CHEMBL1629663, “Postantibiotic effects of telavancin against 16 gram-positive organisms” (Antimicrob Agents Chemother, 2009).

Assays:
Type in all cases: functional
Staphylococcus aureus [1] = assay: Antimicrobial activity against vancomycin-resistant-, methicillin-resistant Staphylococcus aureus 510 assessed as time required to induce post antibiotic sub-MIC effect at 0.4 times MIC […] by plate counting method
In short: (§1)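 After 1 h preexposure to 10× MIC at 35°C and 1:1,000 dilution, cultures were split, and drug was re-added to final 0.2, 0.3 or 0.4× MIC, with a drug-free tube. Viable counts were taken every 2 h until McFarland 1 turbidity. Duration was derived from log10 CFU/ml versus time curves. Two experiments were run, each with a new inoculum.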

Staphylococcus aureus [2] = assay: Antimicrobial activity against heterogenous vancomycin-intermediate-, methicillin-resistant Staphylococcus aureus 873 assessed as time required to induce sub-MIC effect at 0.3 times MIC […] by plate counting method
In short: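 SME, viable plate count method: no prior drug exposure. About 5 × 10^6 CFU/ml in Mueller-Hinton broth at 35°C received 0.2, 0.3 or 0.4× MIC, alongside a drug-free tube. Counts were taken at the start, then every 2 h until McFarland no. 1 turbidity, as log10 CFU/ml against time. Two separate experiments, each with a new inoculum.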

Staphylococcus aureus [3] = assay: Antimicrobial activity against vancomycin-susceptible-, methicillin-resistant Staphylococcus aureus 1307 assessed as time required to induce post antibiotic sub-MIC effect at 0.3 times MIC […] by plate counting method; in short: as §1

SMILES: CCCCCCCCCCNCCN[C@@]1(C)C[C@H](O[C@H]2[C@H](Oc3c4cc5cc3Oc3ccc(cc3Cl)[C@@H](O)[C@@H](NC(=O)[C@@H](CC(C)C)NC)C(=O)N[C@@H](CC(N)=O)C(=O)N[C@H]5C(=O)N[C@H]3C(=O)N[C@H](C(=O)N[C@H](C(=O)O)c5cc(O)c(CNCP(=O)(O)O)c(O)c5-c5cc3ccc5O)[C@H](O)c3ccc(c(Cl)c3)O4)O[C@H](CO)[C@@H](O)[C@@H]2O)O[C@@H](C)[C@H]1O [TELAVANCIN]
- PAE (Staphylococcus aureus [1]): 8.1 h
- PAE (Staphylococcus aureus [2]): 0.5 h
- PAE (Staphylococcus aureus [3]): > 10.5 h
